Reference: ChEMBL document CHEMBL1629663, “Postantibiotic effects of telavancin against 16 gram-positive organisms” (Antimicrob Agents Chemother, 2009)
In brackets after ≈: the same amount, converted by molar mass.

Experiments:
[1] = test system: Staphylococcus aureus; assay: Antimicrobial activity against heterogenous vancomycin-intermediate-, methicillin-resistant Staphylococcus aureus 618 assessed as time required to induce post antibiotic sub-MIC effect at 0.4 times MIC […] by plate counting method; assay type: functional
Outline: (§1)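 PAE was first induced with 10× MIC for 1 h at 35°C (inoculum about 5 × 10^6 CFU/ml, Mueller-Hinton broth) and ended by 1:1,000 dilution. Cultures were then split and given 0.2, 0.3 or 0.4× MIC, with one tube left without drug. Viable counts were taken before exposure, after dilution, then every 2 h until McFarland no. 1 turbidity. Two separate experiments, each with a new inoculum.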

[2] = test system: Staphylococcus aureus; assay: Antimicrobial activity against heterogenous vancomycin-intermediate-, methicillin-resistant Staphylococcus aureus 873 by microdilution method; assay type: functional
[3] = test system: Enterococcus faecium; assay: Antimicrobial activity against Enterococcus faecium HMC 588 assessed as time required to induce sub-MIC effect at 0.2 times MIC exposed for 2 hrs by plate counting method; assay type: functional
Outline: (§2)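 Unexposed Mueller-Hinton broth cultures (about 5 × 10^6 CFU/ml, 35°C) were handled as in the PA-SME set but without the 10× MIC pre-exposure. They were diluted 1:1,000, then given telavancin at final 0.2, 0.3 or 0.4× MIC, with a drug-free control. Viable counts were taken every 2 h until McFarland no. 1 turbidity. Effect duration comes from log10 CFU/ml-time plots; two separate experiments with new inocula.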

[4] = test system: Staphylococcus aureus; assay: Antimicrobial activity against vancomycin-intermediate-, methicillin-resistant Staphylococcus aureus 555 assessed as time required to induce post antibiotic sub-MIC effect at 0.3 times MIC […] by plate counting method; assay type: functional; outline: as §1
[5] = test system: Staphylococcus aureus; assay: Antimicrobial activity against vancomycin-intermediate-, methicillin-resistant Staphylococcus aureus 1984 assessed as time required to induce sub-MIC effect at 0.4 times MIC […] by plate counting method; assay type: functional
Outline: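 SME, viable plate count method: no prior drug exposure. About 5 × 10^6 CFU/ml in Mueller-Hinton broth at 35°C received 0.2, 0.3 or 0.4× MIC, alongside a drug-free tube. Counts were taken at the start, then every 2 h until McFarland no. 1 turbidity, as log10 CFU/ml against time. Two separate experiments, each with a new inoculum.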

[6] = test system: Enterococcus faecium; assay: Antimicrobial activity against Enterococcus faecium HMC 588 assessed as time required to induce sub-MIC effect at 0.3 times MIC exposed for 2 hrs by plate counting method; assay type: functional; outline: as §2
[7] = test system: Streptococcus pyogenes; assay: Antimicrobial activity against Streptococcus pyogenes HMC 414 assessed as time required to induce sub-MIC effect at 0.2 times MIC exposed for 2 hrs by plate counting method; assay type: functional; outline: as §2
[8] = test system: Staphylococcus aureus; assay: Antimicrobial activity against heterogenous vancomycin-intermediate-, methicillin-resistant Staphylococcus aureus 618 assessed as post-antibiotic effect at 10 times MIC pre-exposed to Telavancin for 1 hr by plate counting method; assay type: functional
Outline: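 Viable plate count method in Mueller-Hinton broth. Direct colony suspension inoculum of about 5 × 10^6 CFU/ml was exposed to 10× MIC for 1 h at 35°C in a shaking water bath, then diluted 1:1,000 to remove drug. Counts were taken before exposure, at 0 h, then every 2 h until McFarland no. 1 turbidity. PAE = T − C, the time to a 1 log10 rise versus an unexposed growth control.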

[9] = test system: Staphylococcus aureus; assay: Antimicrobial activity against vancomycin-susceptible-, methicillin-resistant Staphylococcus aureus ATCC 33591 assessed as time required to induce sub-MIC effect at 0.4 times MIC exposed for 2 hrs by plate counting method; assay type: functional
Outline: (§3)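 Sub-MIC effect: cultures not preexposed to drug were diluted and handled as in the PA-SME procedure in Mueller-Hinton broth with final 0.2, 0.3 or 0.4× MIC, plus a drug-free control. Viable plate counts were taken every 2 h until McFarland 1 turbidity. Duration was derived from growth curves. Two experiments were run, each with a new inoculum.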

[10] = test system: Staphylococcus aureus; assay: Antimicrobial activity against heterogenous vancomycin-intermediate-, methicillin-resistant Staphylococcus aureus 618 assessed as time required to induce post antibiotic sub-MIC effect at 0.3 times MIC […] by plate counting method; assay type: functional; outline: as §1
[11] = Protein binding healthy human serum; assay type: ADME, cell-free; details: read-out: PB
[12] = test system: Staphylococcus aureus; assay: Antimicrobial activity against vancomycin-intermediate-, methicillin-resistant Staphylococcus aureus 1287 assessed as time required to induce post antibiotic sub-MIC effect at 0.4 times MIC […] by plate counting method; assay type: functional; outline: as §1
[13] = test system: Staphylococcus aureus; assay: Antimicrobial activity against vancomycin-resistant-, methicillin-resistant Staphylococcus aureus 510 assessed as time required to induce post antibiotic sub-MIC effect at 0.3 times MIC […] by plate counting method; assay type: functional
Outline: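 After 1 h preexposure to 10× MIC at 35°C and 1:1,000 dilution, cultures were split, and drug was re-added to final 0.2, 0.3 or 0.4× MIC, with a drug-free tube. Viable counts were taken every 2 h until McFarland 1 turbidity. Duration was derived from log10 CFU/ml versus time curves. Two experiments were run, each with a new inoculum.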

[14] = test system: Staphylococcus aureus; assay: Antimicrobial activity against heterogenous vancomycin-intermediate-, methicillin-resistant Staphylococcus aureus 873 assessed as time required to induce post antibiotic sub-MIC effect at 0.3 times MIC […] by plate counting method; assay type: functional; outline: as §1
[15] = test system: Staphylococcus aureus; assay: Antimicrobial activity against vancomycin-susceptible-, methicillin-resistant Staphylococcus aureus ATCC 33591 assessed as time required to induce sub-MIC effect at 0.3 times MIC exposed for 2 hrs by plate counting method; assay type: functional; outline: as §3
[16] = test system: Enterococcus faecalis; assay: Antimicrobial activity against Enterococcus faecalis HMC 571 assessed as time required to induce post antibiotic sub-MIC effect at 0.3 times MIC […] by plate counting method; assay type: functional
Outline: (§4)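 Mueller-Hinton broth cultures of about 5 × 10^6 CFU/ml were pre-exposed to telavancin at 10× MIC for 1 h at 35°C, then diluted 1:1,000. Telavancin was re-added to final 0.2, 0.3 or 0.4× MIC, alongside a drug-free tube. Viable counts were taken before exposure, after dilution, then every 2 h until McFarland no. 1 turbidity. Duration comes from log10 CFU/ml-versus-time plots; two separate experiments with fresh inocula.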

[17] = test system: Enterococcus faecium; assay: Antimicrobial activity against Enterococcus faecium HMC 588 assessed as time required to induce post antibiotic sub-MIC effect at 0.3 times MIC […] by plate counting method; assay type: functional; outline: as §4
[18] = test system: Streptococcus pyogenes; assay: Antimicrobial activity against Streptococcus pyogenes HMC 414 assessed as post-antibiotic effect at 10 times MIC pre-exposed to Telavancin for 1 hr by plate counting method; assay type: functional
Outline: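 Organisms were suspended in Mueller-Hinton broth from overnight blood agar colonies at about 5 × 10^6 CFU/ml. Cultures were exposed to telavancin at 10× MIC for 1 h at 35°C in a shaking water bath, then diluted 1:1,000 to remove the drug, with an untreated growth control. Viable counts were taken before exposure, at 0 h, then every 2 h until McFarland no. 1 turbidity. PAE = T − C, the time to a 1 log10 rise. Two experiments.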

[19] = test system: Enterococcus faecalis; assay: Antimicrobial activity against Enterococcus faecalis ATCC 29212 by microdilution method; assay type: functional

## CCCCCCCCCCNCCN[C@@]1(C)C[C@H](O[C@H]2[C@H](Oc3c4cc5cc3Oc3ccc(cc3Cl)[C@@H](O)[C@@H](NC(=O)[C@@H](CC(C)C)NC)C(=O)N[C@@H](CC(N)=O)C(=O)N[C@H]5C(=O)N[C@H]3C(=O)N[C@H](C(=O)N[C@H](C(=O)O)c5cc(O)c(CNCP(=O)(O)O)c(O)c5-c5cc3ccc5O)[C@H](O)c3ccc(c(Cl)c3)O4)O[C@H](CO)[C@@H](O)[C@@H]2O)O[C@@H](C)[C@H]1O [TELAVANCIN]
[1]
  PAE: 10.3 h
[2]
  MIC: 0.12 µg/mL (≈ 0.0684 µM)
[3]
  PAE: 1.2 h
[4]
  PAE: 10.3 h
[5]
  PAE: 10 h
[6]
  PAE: 7.2 h
[7]
  PAE: 0 h
[8]
  PAE: 1.7 h
[9]
  PAE: 2.3 h
[10]
  PAE: 8.3 h
[11]
  fraction unbound: ≤ 0.1
[12]
  PAE: > 10 h
[13]
  PAE: 6 h
[14]
  PAE: 4.8 h
[15]
  PAE: 1.4 h
[16]
  PAE: 7.2 h
[17]
  PAE: 8.9 h
[18]
  PAE: 6.1 h
[19]
  MIC: 0.25 µg/mL (≈ 0.142 µM)
